Tests used:
SF-268 = experiment: Growth inhibitory activity was determined against SF-268 cancer cell line of CNS cancer; type: functional; conditions: Homo sapiens
Procedure, shortened: (§1)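 NCI 60 human tumour cell line screen run at the National Cancer Institute. Cell growth and viability read with the protein stain sulforhodamine B, which binds basic amino acids of cells left attached after washing. […] MG MID is the mean GI50 calculated over all panels.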

OVCAR-8 = experiment: Growth inhibitory activity was determined against OVCAR-8 cancer cell line of Ovarian cancer; type: functional; conditions: Homo sapiens; procedure, shortened: as §1
A549 = experiment: Growth inhibitory activity was determined against A549/ATCC cancer cell line of non-small cell lung cancer; type: functional, Homo sapiens; conditions: Homo sapiens, A549; procedure, shortened: as §1
UO-31 = experiment: Growth inhibitory activity was determined against UO-31 cancer cell line of Renal cancer; type: functional; conditions: Homo sapiens; procedure, shortened: as §1
HCC 2998 = experiment: Growth inhibitory activity was determined against HCC2998 cancer cell line colon cancer; type: functional, Homo sapiens; conditions: Homo sapiens, HCC 2998; procedure, shortened: as §1
SF-539 = experiment: Growth inhibitory activity was determined against SF-539 cancer cell line of CNS cancer; type: functional; conditions: Homo sapiens; procedure, shortened: as §1
LOX IMVI = experiment: Growth inhibitory activity was determined against LOX IMVI cancer cell line of melanoma; type: functional, Homo sapiens; conditions: Homo sapiens, LOX IMVI; procedure, shortened: as §1
SN12C = experiment: Growth inhibitory activity was determined against SN12C cancer cell line of Renal cancer; type: functional; conditions: Homo sapiens; procedure, shortened: as §1
BT-549 (Homo sapiens) = experiment: Growth inhibitory activity was determined against BT-549 cancer cell line of Breast cancer; conditions: Homo sapiens, BT-549
[1] = molecular target: T1, M-phase inducer phosphatase 1 (Homo sapiens, UniProt P30304); experiment: (§2) Inhibitory activity tested against cell division cycle 25A (assay using fluorescein diphosphate (FDP) as substrate)
T1 sequence (P30304 whole entry): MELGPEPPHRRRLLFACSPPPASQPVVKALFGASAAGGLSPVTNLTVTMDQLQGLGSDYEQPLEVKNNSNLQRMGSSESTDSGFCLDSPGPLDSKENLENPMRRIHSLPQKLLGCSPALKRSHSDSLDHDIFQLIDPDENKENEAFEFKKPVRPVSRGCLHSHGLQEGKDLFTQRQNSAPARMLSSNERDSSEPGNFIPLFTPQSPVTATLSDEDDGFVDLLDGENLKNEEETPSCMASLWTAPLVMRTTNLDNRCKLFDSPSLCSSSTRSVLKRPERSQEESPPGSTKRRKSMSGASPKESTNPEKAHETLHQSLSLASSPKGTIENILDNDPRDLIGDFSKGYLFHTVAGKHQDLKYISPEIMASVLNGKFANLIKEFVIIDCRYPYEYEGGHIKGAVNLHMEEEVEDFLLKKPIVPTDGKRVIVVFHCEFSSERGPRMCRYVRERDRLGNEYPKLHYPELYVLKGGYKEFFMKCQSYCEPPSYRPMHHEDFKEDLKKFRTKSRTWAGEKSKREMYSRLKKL
Procedure, shortened: (§3)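 Recombinant human GST-Cdc25A fusion protein, each batch calibrated so that FDP was dephosphorylated linearly over 20 min. Fluorescein diphosphate was the substrate. Reactions ran 15 min at 25 °C in the dark and were stopped with sodium orthovanadate. IC50 came from at least two independent runs, each in triplicate.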

NCI-H23 = experiment: Growth inhibitory activity was determined against NCI-H23 cancer cell line of non-small cell lung cancer; type: functional, Homo sapiens; conditions: Homo sapiens, NCI-H23; procedure, shortened: as §1
NCI-H522 = experiment: Growth inhibitory activity was determined against NCI-H522 cancer cell line of non-small cell lung cancer; type: functional; conditions: Homo sapiens; procedure, shortened: as §1
NCI/ADR-RES = experiment: Growth inhibitory activity was determined against NCI/ADR-RES cancer cell line of Breast cancer; type: functional, Homo sapiens; conditions: Homo sapiens, NCI/ADR-RES; procedure, shortened: as §1
HT-29 = experiment: Growth inhibitory activity was determined against HT-29 cancer cell line colon cancer; type: functional, Homo sapiens; conditions: Homo sapiens, HT-29; procedure, shortened: as §1
786-0 = experiment: Growth inhibitory activity was determined against 786-0 cancer cell line of Renal cancer; type: functional; conditions: Homo sapiens; procedure, shortened: as §1
T47D = experiment: Growth inhibitory activity was determined against T-47D cancer cell line of Breast cancer; type: functional, Homo sapiens; conditions: Homo sapiens, T47D; procedure, shortened: as §1
SK-MEL-5 = experiment: Growth inhibitory activity was determined against SK-MEL-5 cancer cell line of melanoma; type: functional, Homo sapiens; conditions: Homo sapiens, SK-MEL-5; procedure, shortened: as §1
PC-3 = experiment: Growth inhibitory activity was determined against PC-3 cancer cell line of Prostate cancer; type: functional; conditions: Homo sapiens; procedure, shortened: as §1
OVCAR-3 = experiment: Growth inhibitory activity was determined against OVCAR-3 cancer cell line of Ovarian cancer; type: functional; conditions: Homo sapiens; procedure, shortened: as §1
COLO 205 = experiment: Growth inhibitory activity was determined against COLO 205 cancer cell line colon cancer; type: functional, Homo sapiens; conditions: Homo sapiens, COLO 205; procedure, shortened: as §1
[2] = molecular target: T2, M-phase inducer phosphatase 1 (Homo sapiens) (UniProt P30304); experiment: as §2; conditions: concentration not given here
T2 sequence (whole entry): T1 sequence (P30304 whole entry)
Procedure, shortened: as §3, with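 “orthovanadate. Fluorescein monophosphate was read at 485 nm excitation and 530 nm emission.” for “orthovanadate.”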

CC(C)CCCC(C)[C@H]1CC[C@H]2[C@H](CC(=O)O)[C@@H](C(C)CCCCC#N)CC[C@]12C (stereo in doubt; 21)
GI50 (SF-268): > 25 µM
GI50 (OVCAR-8): 4.88 µM
GI50 (A549): 5.09 µM
GI50 (UO-31): 9.97 µM
GI50 (HCC 2998): 5.36 µM
GI50 (SF-539): 10.8 µM
GI50 (LOX IMVI): 4.86 µM
GI50 (SN12C): 6.05 µM
GI50 (BT-549 (Homo sapiens)): 5.16 µM
IC50 [1]: 2.2 µM
GI50 (NCI-H23): 5.27 µM
GI50 (NCI-H522): > 25 µM
GI50 (NCI/ADR-RES): 5.34 µM
GI50 (HT-29): 4.69 µM
GI50 (786-0): 8.45 µM
GI50 (T47D): 6.69 µM
GI50 (SK-MEL-5): 7.04 µM
GI50 (PC-3): 7.15 µM
GI50 (OVCAR-3): 5.25 µM
GI50 (COLO 205): 5.29 µM

C=C(CCC(CC#N)OCC)[C@H]1CC[C@]2(C)[C@@H](C(C)CCCC(C)C)CC[C@H]2[C@@H]1CC(=O)O (some centres undefined)
IC50 [1]: 2.9 µM

CCOC(=O)CC(=O)CSC(=S)O[C@H]1CC[C@@]2(C)[C@@H](CC[C@@H]3[C@@H]2CC[C@]2(C)[C@@H]([C@H](C)CCCC(C)C)CC[C@@H]32)C1
IC50 [1]: > 100 µM

CC(C)CCC[C@@H](C)[C@H]1CC[C@H]2[C@H](CC(=O)O)[C@@H]([C@@]3(C)CC=CCC3=O)CC[C@]12C
IC50 [1]: 5.8 µM

COC(CC#N)CC[C@@]1(C)OC(=O)C[C@H]2[C@@H]3CC[C@H]([C@H](C)CCCC(C)C)[C@@]3(C)CC[C@@H]21 (some centres undefined)
IC50 [1]: 10.5 µM

CC(C)CCC[C@@H](C)[C@H]1CC[C@H]2[C@@H]3CC[C@H]4C[C@@H](OC(=S)SCC(=O)c5ccccc5)CC[C@]4(C)[C@H]3CC[C@]12C
IC50 [1]: > 100 µM

CC(=O)OC1CC[C@](C)([C@H]2CC[C@]3(C)[C@@H]([C@H](C)CCCC(C)C)CC[C@H]3[C@@H]2CC(=O)O)C(=O)C1 (some centres undefined)
IC50 [1]: 9.3 µM

CC(C)CCC[C@@H](C)[C@H]1CC[C@H]2[C@@H]3CC(=O)O[C@@](C)(CC/C=C\C#N)[C@H]3CC[C@]12C
IC50 [1]: > 50 µM

CC(C)CCC[C@@H](C)[C@H]1CC[C@H]2[C@@H]3CC[C@H]4CC(NCCCC(=O)O)CC[C@]4(C)[C@H]3CC[C@]12C (some centres undefined)
inhibition [2]: 16%

CC(C)CCC[C@@H](C)[C@H]1CC[C@H]2[C@@H]3CC[C@H]4C[C@@H](OC(=S)SCC(=O)O)CC[C@]4(C)[C@H]3CC[C@]12C
IC50 [1]: 0.9 µM

From ChEMBL document CHEMBL1134845, “Syntheses and biological activities of a novel group of steroidal derived inhibitors for human Cdc25A protein phosphatase” (J Med Chem, 2001)
